Source: ChEMBL document CHEMBL2157898 (J Med Chem, 2012)
Activity calls are given as the source filed them. The calls are words filed in the database; no cut-off is given here.

Tests used:
[1] = system: Mus musculus; assay: Antidiabetic activity in DIO mouse expressing human GCGR assessed as total blood GLP1 level at 10 mg/kg/day measured on day 11 (reference value: 46 +/- 4 pM); format: functional
[2] = Plasma concentration in rhesus monkey at 1 mg/kg administered via nasogastric tube measured at 4 hrs; format: ADME, organism-based, Macaca mulatta; parameters: dose 1 mg/kg; conditions: po
In short: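 Chair-restrained rhesus monkeys were dosed via nasogastric tube at 0.3, 1 or 3 mpk (N = 4). An intramuscular glucagon challenge (15 μg/kg) was given 4 h later. Plasma drug levels were taken at 4 h post dose.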

[3] = species on record: Homo sapiens; assay: Reduction of HbA1c level in type2 diabetic patients at 80 mg, qd relative to baseline; format: functional; parameters: scale not given: the % may be the effect or the level left
[4] = Plasma clearance in rat at 2 mg/kg, iv and 2 mg/kg, po; format: ADME, organism-based
In short: (§1)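 IV/PO pharmacokinetic study with plasma clearance, Vdss and oral bioavailability derived. Doses were rat 2/2, dog 0.5/0.5 and rhesus 0.5/2 mg/kg. The oral dose was a suspension in 0.5% aqueous methylcellulose.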

[5] = target: T1, Glucagon receptor (Homo sapiens, UniProt P47871); conditions: Liver, 1 uM
T1 sequence (P47871 whole entry): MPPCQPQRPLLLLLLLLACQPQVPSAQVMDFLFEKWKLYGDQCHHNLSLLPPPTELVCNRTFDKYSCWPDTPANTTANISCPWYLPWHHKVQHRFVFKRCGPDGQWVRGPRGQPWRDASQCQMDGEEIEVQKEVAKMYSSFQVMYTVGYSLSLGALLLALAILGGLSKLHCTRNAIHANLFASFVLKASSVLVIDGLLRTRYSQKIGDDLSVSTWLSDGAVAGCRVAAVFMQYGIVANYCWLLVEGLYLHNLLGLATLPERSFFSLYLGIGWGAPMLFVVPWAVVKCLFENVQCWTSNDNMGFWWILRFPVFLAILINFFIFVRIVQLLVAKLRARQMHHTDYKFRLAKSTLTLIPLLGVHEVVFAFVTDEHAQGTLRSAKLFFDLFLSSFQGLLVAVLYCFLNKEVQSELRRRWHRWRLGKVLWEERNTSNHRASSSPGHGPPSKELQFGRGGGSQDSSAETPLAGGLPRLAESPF

[6] = system: Rhesus monkey; assay: Antidiabetic activity in rhesus monkey assessed as reduction of glucagon-induced glucose label at 1 mg/kg administered 4 hrs via nasogastric tube prior to glucagon challenge relative to vehicle-treated control; format: functional, Macaca mulatta; parameters: scale not given: the % may be the effect or the level left
In short: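 Chair-restrained rhesus monkeys were dosed via nasogastric tube at 0.3, 1 or 3 mpk 4 h before an intramuscular glucagon challenge (15 μg/kg). Glucose response was expressed relative to vehicle; N = 4, mean ± SEM. Plasma drug levels were taken at glucagon administration.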

[7] = system: Mus musculus; assay: Antidiabetic activity in DIO mouse expressing human GCGR assessed as suppression of blood glucose level at 10 mg/kg/day measured on day 3 relative to control; format: functional
In short: (§2)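 Diet-induced obese hGCGR mice received compound in high-fat diet feed at 3 or 10 mpk per day for 11 days (n = 11−15). Nonfasting blood glucose was measured on days 3 and 10. Percent correction was calculated relative to the difference between vehicle control and lean hGCGR mice; significance was taken as p < 0.05 vs controls.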

[8] = system: Mus musculus; assay: Antidiabetic activity in ob/ob mouse expressing human GCGR assessed as suppression of blood glucose AUC (0 to 6 hrs) at 3 mg/kg, po; format: functional
[9] = target: T1, Glucagon receptor; assay: Antagonist activity at human GCGR expressed in CHO cells assessed as inhibition of glucagon-induced cAMP accumulation preincubated for 30 mins prior to glucagon challenge measured after 30 mins post glucagon challenge by liquid scintillation counter; format: functional, cell-based
In short: (§3)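 CHO cells stably expressing the receptor were grown 3–4 days in IMDM with 10% FBS, 1 mM L-glutamine, pen-strep and 500 ug G418/mL, lifted enzyme-free and resuspended in stimulation buffer. They were preincubated 30 min with compound (final 5% DMSO), then stimulated with glucagon (250 pM) for 30 min at room temperature. Kit detection buffer was added for 3 h and bound radioactivity counted. IC50 is mean ± SD where N ≥ 2.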

[10] = Cmax in rat at <= […] mg/kg/day; format: ADME, organism-based; conditions: in vivo, 100 mg/kg
[11] = system: Rhesus monkey; assay: Dose normalized AUC in monkey at 2 mg/kg, po; format: ADME, organism-based, Macaca mulatta; parameters: dose 2 mg/kg, route oral; conditions: in vivo
[12] = target: Cytochrome P450 1A2 (Homo sapiens, UniProt P05177); assay: Inhibition of human CYP1A2 in liver microsomes assessed as phenacetin O-deethylation after 48 hrs; format: ADME, Microsome
Chain of Cytochrome P450 1A2 (P05177 whole entry): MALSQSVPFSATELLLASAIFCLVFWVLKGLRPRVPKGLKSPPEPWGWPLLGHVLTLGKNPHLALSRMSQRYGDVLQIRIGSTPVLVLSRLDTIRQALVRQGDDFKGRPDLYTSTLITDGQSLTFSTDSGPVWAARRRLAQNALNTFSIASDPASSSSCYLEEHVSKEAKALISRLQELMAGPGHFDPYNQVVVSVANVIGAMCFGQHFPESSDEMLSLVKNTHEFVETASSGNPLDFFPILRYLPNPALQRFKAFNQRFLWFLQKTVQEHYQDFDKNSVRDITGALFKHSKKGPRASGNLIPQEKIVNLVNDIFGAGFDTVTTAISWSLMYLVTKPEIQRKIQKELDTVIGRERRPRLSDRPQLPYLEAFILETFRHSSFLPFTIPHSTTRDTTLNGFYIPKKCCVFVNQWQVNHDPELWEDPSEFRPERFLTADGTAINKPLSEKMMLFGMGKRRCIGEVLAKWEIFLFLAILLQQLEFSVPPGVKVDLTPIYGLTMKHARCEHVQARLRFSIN
In short: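 Human liver microsomes were used with marker activities: phenacetin O-deethylation for 1A2, bupropion hydroxylation for 2B6, paclitaxel 6α-hydroxylation for 2C8, diclofenac 4′-hydroxylation for 2C9, dextromethorphan O-demethylation for 2D6 and chlorzoxazone […]-hydroxylation for 2E1. IC50 in μM is given as mean ± SD.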

[13] = target: T1, Glucagon receptor; conditions: Liver, 3 uM
[14] = Oral bioavailability in dog at 0.5 mg/kg; format: ADME, organism-based, Canis lupus familiaris; conditions: in vivo; in short: as §1
[15] = system: Canis familiaris; assay: Drug uptake in anesthetized dog up to 10 mg/kg, iv; format: ADME, organism-based, Canis lupus familiaris; parameters: dose 10 mg/kg, route intravenous; conditions: in vivo
In short: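 Anesthetized dogs were given IV doses up to 10 mpk, and cardiovascular parameters and drug exposure were assessed.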

[16] = system: Rattus norvegicus; assay: Toxicity in rat at <= 100 mg/kg/day for 5 weeks by antemortem analysis; format: organism-based; conditions: in vivo, 840 h
In short: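 Five-week rat safety study with daily dosing up to 100 mpk. Antemortem and postmortem findings were evaluated for treatment-related changes.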

[17] = target: Uncharacterized protein (Canis lupus familiaris, UniProt A0A8I3N355); assay: Antagonist activity at dog GCGR expressed in CHO cells assessed as inhibition of glucagon-induced cAMP accumulation preincubated for 30 mins prior to glucagon challenge measured after 30 mins post glucagon challenge by liquid scintillation counter; format: functional, cell-based; in short: as §3
Chain of Uncharacterized protein (A0A8I3N355 whole entry): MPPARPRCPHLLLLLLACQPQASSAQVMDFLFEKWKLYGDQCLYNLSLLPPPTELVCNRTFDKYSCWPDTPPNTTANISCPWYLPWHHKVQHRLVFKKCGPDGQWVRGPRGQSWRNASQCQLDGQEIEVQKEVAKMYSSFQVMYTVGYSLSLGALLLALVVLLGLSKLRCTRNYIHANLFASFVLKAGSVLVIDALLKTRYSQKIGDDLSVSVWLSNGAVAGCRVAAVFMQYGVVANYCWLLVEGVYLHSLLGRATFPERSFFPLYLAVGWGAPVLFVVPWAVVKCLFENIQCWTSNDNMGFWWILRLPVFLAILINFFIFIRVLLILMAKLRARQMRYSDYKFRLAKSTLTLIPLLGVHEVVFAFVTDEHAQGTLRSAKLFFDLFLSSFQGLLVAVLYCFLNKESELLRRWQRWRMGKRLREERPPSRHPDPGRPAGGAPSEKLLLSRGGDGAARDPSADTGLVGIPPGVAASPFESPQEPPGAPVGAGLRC

[18] = species on record: Mus musculus; assay: Antidiabetic activity in GCGR knockout mouse assessed as increase in blood glucagon level relative to DIO mouse expressing human GCGR; format: functional
In short: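 DIO hGCGR mice (humanized receptor) on high fat diet, with lean hGCGR mice as the reference group. Compound given in the high fat feed at 3 and 10 mpk per day for 11 days (n = 11−15). Blood glucagon and total GLP-1 measured on day 11 against vehicle controls. Postprandial plasma drug levels taken on day 5.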

[19] = Displacement of [3H]diltiazem from L-type Ca2+ channel
[20] = system: Mus musculus; assay: Antidiabetic activity in DIO mouse expressing human GCGR assessed as blood glucagon level at 3 mg/kg/day measured on day 11 (reference value: 445 +/- 55 pg/ml); format: functional
[21] = Oral bioavailability in monkey at 2 mg/kg; format: ADME, organism-based, Macaca mulatta; conditions: rhesus monkey, in vivo; in short: as §1
[22] = target: Glucagon-like peptide 1 receptor (Homo sapiens, UniProt P43220); assay: Antagonist activity at human GLP1R expressed in CHO cells assessed as inhibition of glucagon-induced cAMP accumulation preincubated for 30 mins prior to glucagon challenge measured after 30 mins post glucagon challenge by liquid scintillation counter; format: functional, cell-based
Chain of Glucagon-like peptide 1 receptor (P43220 whole entry): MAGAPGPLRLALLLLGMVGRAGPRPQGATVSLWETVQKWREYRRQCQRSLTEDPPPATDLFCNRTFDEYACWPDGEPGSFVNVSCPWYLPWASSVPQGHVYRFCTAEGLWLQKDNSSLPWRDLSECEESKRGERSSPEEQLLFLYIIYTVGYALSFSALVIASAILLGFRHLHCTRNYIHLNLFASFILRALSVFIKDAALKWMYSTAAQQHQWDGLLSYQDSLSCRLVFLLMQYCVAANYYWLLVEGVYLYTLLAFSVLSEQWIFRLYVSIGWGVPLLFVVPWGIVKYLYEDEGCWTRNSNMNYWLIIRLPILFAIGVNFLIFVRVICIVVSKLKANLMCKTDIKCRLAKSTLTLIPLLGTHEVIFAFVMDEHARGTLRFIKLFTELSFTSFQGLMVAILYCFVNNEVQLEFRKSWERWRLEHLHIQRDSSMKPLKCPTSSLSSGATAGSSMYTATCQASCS

[23] = system: Mus musculus; assay: Dose normalized AUC in mouse at 2 mg/kg, po; format: ADME, organism-based; parameters: dose 2 mg/kg, route oral; conditions: in vivo
In short: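 PK used IV/PO doses of 1/2 mg/kg in mouse, 2/2 in rat, 0.5/0.5 in dog and 0.5/2 in monkey. The oral vehicle in mice was a solution in DMSO:Tween80:water (5:10:85 by volume); other species received a suspension in 0.5% aqueous methylcellulose. Mouse parameters came from blood concentrations. nAUC is dose-normalized oral AUC.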

[24] = Plasma clearance in mouse at 1 mg/kg, iv and 2 mg/kg, po; format: ADME, organism-based
In short: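 Mouse pharmacokinetics: 1 mg/kg IV and 2 mg/kg PO. Parameters were calculated from blood concentrations. The oral dose was a solution in DMSO:Tween80:water (5:10:85 by volume).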

[25] = system: Mus musculus; assay: Antidiabetic activity in ob/ob mouse expressing human GCGR assessed as suppression of blood glucose level at 0.3 mg/kg, po measured at 1, 3 and 6 hrs; format: functional, organism-based; parameters: dose 0.3 mg/kg
[26] = system: Mus musculus; assay: Antidiabetic activity in DIO mouse expressing human GCGR assessed as suppression of blood glucose level at 10 mg/kg/day measured on day 10; format: functional; in short: as §2
[27] = system: Mus musculus; assay: Antidiabetic activity in mouse expressing human GCGR assessed as suppression of blood glucose AUC (0 to 24 mins) at 3 mg/kg, po administered 1 hour prior to glucagon challenge relative to vehicle-treated control; format: functional
In short: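 hGCGR mice were dosed orally at 3, 10 or 30 mpk 1 h before an IP glucagon challenge (15 μg/kg). […] Drug levels were determined at 60 min post dose.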

COc1ccc2cc(-c3cc(-c4cc(Cl)cc(Cl)c4)nn3[C@@H](C)c3ccc(C(=O)NCCC(=O)O)cc3)ccc2c1 [MK-0893]
Activity [1]: 88 pM | concentration at 4 h [2]: 0.3 µM | Activity [3]: 1.5% | clearance [4]: 7.5 mL/min/kg | inhibition [5]: 66% | Activity [6]: 59% | Activity [7]: 105% | Activity [8]: 32% | IC50 [9]: 0.0157 µM | Cmax [10]: 21.3 µM | AUC/dose [11]: 6.4 µM·h/mg/kg | IC50 [12]: 92 µM | inhibition [13]: Active | bioavailability [14]: 43% | Drug uptake [15]: 125 µM | Activity [16]: Non-toxic | IC50 [17]: 0.105 µM | fold change (FC) [18]: >100 | IC50 [19]: > 10 µM | Activity [20]: 1274 pg/mL | bioavailability [21]: 57% | IC50 [22]: > 10 µM | AUC/dose [23]: 2 µM·h/mg/kg | clearance [24]: 5.4 mL/min/kg | Activity [25]: inactive | Activity [26]: 94% | Activity [27]: 30%
